Screening data deposited in PubChem BioAssay by Sanford-Burnham Center for Chemical Genomics.
Hits are enriched below; roughly 2.5% of the tested compounds scored in any of these assays.
SENP1 inh: human SENP1 catalytic domain inhibitors, primary screen, biochemical, FRET, uHTS; AID 624204, 2012; actives 0.21% (n = 360,000); inhibition, % at 10 µM; recombinant SENP1 catalytic domain, CyPet-SUMO1-YPet FRET cleavage; Sentrin-specific protease 1 (Homo sapiens), Q9P0U3;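 active means inhibition at least 30% at 10 µM, raw YFP signal under a set limit, fluorescence ratio 0.5 to 1.5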
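Assay system: hSENP1 catalytic domain, recombinant. Amount: SENP1 enzyme, 20 pM final. Schedule: 50 min reaction, RT, dark. Technique: FRET, CFP and YFP emission. Control set: no-enzyme wells low, DMSO-plus-enzyme wells high control.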
SENP8 block-1: SENP8 protease inhibitors, primary screen, biochemical, luminescence | AID 2540, 2010 | purified SENP8, Z-RLRGG-aminoluciferin cleavage | inhibition, % at 10 µM | Sentrin-specific protease 8 (Homo sapiens), Q96LD8 | actives 1.2% (n = 330,000); in the data active means inhibition above about 50%
Target sequence (Q96LD8 whole entry, looked up): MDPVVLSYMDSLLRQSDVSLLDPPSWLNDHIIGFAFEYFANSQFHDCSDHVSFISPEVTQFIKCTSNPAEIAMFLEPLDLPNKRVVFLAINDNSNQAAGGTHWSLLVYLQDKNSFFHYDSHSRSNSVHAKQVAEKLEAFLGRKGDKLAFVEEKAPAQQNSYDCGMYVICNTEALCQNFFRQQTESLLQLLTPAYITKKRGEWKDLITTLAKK
SENP8 block-2: human SENP8 protease inhibitors, primary screen, biochemical, fluorescence, Nedd8 protein substrate, uHTS; Sentrin-specific protease 8 (Homo sapiens), Q96LD8; recombinant SENP8; inhibition, % at 20 µM; actives 0.64% (n = 360,000); AID 602440, 2012; in the data active means inhibition mostly above about 40%, no sharp cut-off; inactive means mostly below about 27%
SENP7 block: SENP7 protease inhibitors, primary screen, biochemical, luminescence, uHTS; recombinant SENP7, Z-RLRGG-aminoluciferin luminescence, 40 min; actives 1.5% (n = 330,000); inhibition, % at 5 µM; AID 434973, 2010;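 active means inhibition above about 50% at the single test dose, limit read from the data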
Target sequence (Q9BQF6 706-1050 limits assumed): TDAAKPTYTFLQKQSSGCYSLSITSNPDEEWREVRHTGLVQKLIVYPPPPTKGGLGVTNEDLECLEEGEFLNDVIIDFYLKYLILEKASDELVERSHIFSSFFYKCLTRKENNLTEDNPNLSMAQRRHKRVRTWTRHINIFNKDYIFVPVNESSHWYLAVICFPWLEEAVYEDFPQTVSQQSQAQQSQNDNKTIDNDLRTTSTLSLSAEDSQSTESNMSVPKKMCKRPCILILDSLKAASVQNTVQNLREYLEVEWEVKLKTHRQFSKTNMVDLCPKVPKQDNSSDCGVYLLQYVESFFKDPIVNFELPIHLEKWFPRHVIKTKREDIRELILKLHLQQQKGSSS
SENP6 inh: SENP6 protease inhibitors, primary screen, biochemical, luminescence, uHTS. actives 1.8% (n = 330,000). Recombinant SENP6 catalytic domain, aminoluciferin luminescence. AID 2599, 2010. inhibition, % at 10 µM;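 active means inhibition above about 50% at the single tested dose, limit read from the data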
Hits are given with their value; - = inactive; . = no result shown.

SMILES	SENP1 inh	SENP8 block-1	SENP8 block-2	SENP7 block	SENP6 inh
Cc1ccccc1NC1=C/C(=N\S(=O)(=O)c2cccs2)c2ccccc2C1=O	-	90	99	89	86
COc1ccc(S(=O)(=O)/N=C2\C=C(Nc3ccc(O)cc3)C(=O)c3ccccc32)cc1	-	95	90	87	93
CC(C)c1ccc(NC(=O)C2CSC3(C)CCC(=O)N23)cc1 (stereo unspecified)	-	-	-	-	-
Cc1ccc(NC(=O)CN(C)S(=O)(=O)c2cccs2)cc1C	-	-	-	-	-
CCCOc1ncnc2c1[nH]c1ccc(OC)cc12	-	63	-	81	77
Cc1[nH]c2ccccc2c1C(=O)COC(=O)c1ccc2c(=O)n3c(nc2c1)CCC3	-	-	-	-	-
COc1ccc(N2C(=O)C(Cl)=C(N3CCN(Cc4ccccc4)CC3)C2=O)cc1	-	.	-	.	.
CCCCOc1ncnc2c1[nH]c1ccc(C)cc12	-	-	-	51	-
Oc1c(N=Nc2nn[nH]n2)ccc2ccccc12	-	.	55	.	.
Oc1ccc(N=Nc2cccc(C(F)(F)F)c2)cc1C=Nc1ccc(N2CCOCC2)cc1	-	-	36	-	66
O=C1Nc2ccccc2N2CCCC12 (stereo unspecified)	.	-	.	-	68
O=[N+]([O-])c1ccc(Cl)c2c1C1C=CCC1C(c1ccccn1)N2 (stereo unspecified)	-	-	42	-	-
Cc1nnc(NC(=O)c2cc3ccccc3o2)s1	-	-	-	-	-
O=C(N/N=C/C(Br)=C/c1ccccc1)c1cccs1	-	51	-	-	62
O=C(NC1CCCCC1)c1sc(=S)n2c1[nH]c(=O)c1ccccc12	-	-	-	-	-
CC(C)c1ccc(NC(=O)CCN2C(=O)[C@@H]3Cc4ccccc4CN3C2=O)cc1	-	-	-	-	-
CCOc1ccc(CCNC(=O)c2ccc3c(=O)[nH]c4c(C(=O)NC(C)C)sc(=S)n4c3c2)cc1	48	-	-	-	-
O=C(Nc1ccccc1N1CCCC1)c1cc2ccccc2o1	-	-	-	-	63
S=C1Cc2ccccc2N1	-	.	45	.	.
CCOP(=O)(C1=C(O)C(=O)C(C(C)(C)C)=CC1=O)c1ccccc1 (stereo unspecified)	-	.	87	.	.
Cc1ccc(NC(=O)Cc2nnc(SCC(=O)NC3CCCC3)n2C)cc1C	-	-	-	-	-
Cc1ccc(-c2nc(CS(=O)(=O)CC(=O)Nc3cc(F)ccc3F)c(C)o2)cc1	-	-	-	-	-
O=[N+]([O-])c1cccc(-c2noc(-c3cccs3)n2)c1	-	-	-	75	56
Cc1ccc(C(=O)Nc2ncc(Cc3ccc(F)cc3)s2)o1	-	-	-	-	-
Cc1ccc(NC2=C/C(=N/S(=O)(=O)c3cccs3)c3ccccc3C2=O)cc1C	-	.	61	.	.
SMILES	SENP1 inh	SENP8 block-1	SENP8 block-2	SENP7 block	SENP6 inh
Cc1ccc(C(=O)Nc2ccc3nc(C)sc3c2)s1	-	-	-	-	-
O=C1c2ccccc2C(=O)c2c(/C=C/N3CCCCC3)ccnc21	-	.	64	.	.
O=C(O)c1ccccc1/C=N/NC(=O)C1CCCCC1	-	-	-	-	-
CCCCNC(=O)/C=C1\Sc2ccccc2NC1=O	-	-	-	-	-
O=C(NC(=S)Nc1ccc2c(c1)C(=O)c1ccccc1C2=O)c1ccc(F)cc1	.	52	.	64	78
OCC[C@@H]1C[C@H](O)[C@@H](O)[C@@]2(OCCc3cc(Cl)ccc32)O1	-	.	-	.	.
CSCCC(NC(=O)COc1ccccc1)C(=O)OC(C)C(=O)Nc1ccccc1C (stereo unspecified)	-	-	-	-	-
C(=C\c1ccco1)/c1nc2ccccc2[nH]1	-	-	-	-	-
CCn1c2ccccc2c2nnc(NN)nc21	-	-	-	-	-
Cn1cc(/C=C2\SC(=O)N(c3ccc(O)cc3)C2=O)c2ccccc21	-	-	-	-	64
COc1ccc(C(=O)Nc2cc(C)nn2-c2cccc(F)c2)cc1OC	-	-	-	-	-
CC1=CC(=C2C(=O)c3ccccc3C2=O)C=C(C)N1Cc1ccco1	37	-	-	-	-
Oc1ccccc1CNc1cccc2cccnc12	-	79	-	66	91
Cc1[nH]c2ccccc2c1C(=O)C(=O)Nc1ccc2c(c1)OCCO2	-	-	-	-	-
CC(C)NC(=O)c1sc(=S)n2c1[nH]c(=O)c1ccc(C(=O)NCCc3ccc(Cl)cc3)cc12	49	-	-	-	-
Cc1cc(C(=O)N/N=C/c2cc(N=Nc3ccccc3)ccc2O)n[nH]1	-	.	41	.	.
COc1ccc2ccccc2c1C1CC(=O)N2CN(Cc3ccco3)CSC2=C1C#N (stereo unspecified)	-	-	45	-	-
O=C(Nc1ccccc1F)Oc1cccc(OC(=O)Nc2ccccc2F)c1	-	64	-	73	69
C[C@@H]1C2CC(C/C2=N\NC(=O)c2ccncc2)C1(C)C (stereo partly specified)	-	-	-	-	-
COc1cccc(C2C(=O)c3ccccc3C2=O)c1	-	-	-	-	-
O=C(NCCc1ccccc1)c1ccc2c(=O)[nH]c3c(C(=O)NCC4CCCO4)sc(=S)n3c2c1 (stereo unspecified)	54	-	-	-	-
Cc1nn(-c2ccccn2)c2c1C(=O)CC(C)(C)C2Br (stereo unspecified)	-	-	-	-	-
COc1ccccc1-c1nc(-c2ccc(C)nc2OC)no1	-	-	-	-	-
CN(C)S(=O)(=O)n1cc(/C=C(\NC(=O)c2ccccc2Cl)C(=O)N2CCCC2)c2ccccc21	-	-	-	-	-
O=C(O)c1ccc(S(=O)(=O)/N=C2\C=C(Nc3ccccc3F)C(=O)c3ccccc32)cc1	-	96	88	65	98
SMILES	SENP1 inh	SENP8 block-1	SENP8 block-2	SENP7 block	SENP6 inh
Nc1ccc2c(c1)C(=O)c1ccc(Cl)cc1-2	-	.	-	.	.
Cc1ccccc1NC1=C/C(=N\S(=O)(=O)c2ccc(C(=O)O)cc2)c2ccccc2C1=O	-	95	88	69	94
CC1(C(=O)Nc2ccc3c(c2)OCCO3)CCN1C(=O)c1ccco1 (stereo unspecified)	-	.	-	.	.
COc1ccc(CCNCc2cc(C)n(-c3ccc(OC)cc3)c2C)cc1	-	-	46	-	-
Cc1cc(C)nc(N/N=C/c2cc(C)n(CC(F)(F)F)c2C)n1	-	-	-	-	-
Oc1cc(O)cc(-c2cc3ccc(O)cc3o2)c1	-	53	-	-	-
